Results gathered from unrelated publications.
Compare with care: the assays were run in different laboratories.
Fibroblast growth factor 14: Fibroblast growth factor 14 (Homo sapiens, UniProt Q92915)
HTR1A: 5-hydroxytryptamine receptor 1A (HTR1A, Homo sapiens, UniProt P08908)

Compound	target	test	setting	endpoint	value
C1=C/COCc2cc(ccc2OCCN2CCCC2)Nc2nccc(n2)-c2cccc(c2)COC/1	Eukaryotic translation initiation factor 2-alpha kinase 1 (EIF2AK1, Homo sapiens, UniProt Q9BQI3)	binding	0.1 µM	remaining binding	87%
O=c1cc(-c2ccc([N+](=O)[O-])cc2)[nH]c2c(-c3ccc(Cl)cc3)c(Cc3ccccc3)nn12	Fibroblast growth factor 14	binding, SPR	–	koff	0.00101 s⁻¹
CN(C)CCOC(=O)COc1ccc(Cl)cc1	HTR1A	ligand displacement, radioligand	1 µM, cell membranes	inhibition	-5.33%
CCCCC(=O)Nc1ccc(-c2ccc3ncn(CCC)c(=O)c3c2)cn1	cAMP-dependent protein kinase catalytic subunit beta (PRKACB, Homo sapiens, UniProt P22694)	binding, competition with immobilised ligand	0.5 µM	remaining binding	87%
NC/C(=C\F)COc1cccc(Cn2c(=S)[nH]c(=O)c3[nH]cnc32)c1	HTR1A	ligand displacement, radioligand	10 µM	inhibition	< 50%
CC(=O)Nc1ccc(Oc2ccc3c(c2)C(=O)N(c2cc(C)ccc2C)C3=O)cc1	Fibroblast growth factor 14	binding, SPR	–	kon	69300 M⁻¹ s⁻¹
COc1ccc2oc(-c3ccc4nc(N)oc4c3)c/c(=N\c3ccccc3NC(=O)CCN)c2c1	Phosphatidylinositol 4-phosphate 3-kinase C2 domain-containing subunit alpha (PIK3C2A, Homo sapiens, UniProt O00443)	binding	1 µM	remaining binding	101%
C[C@]1(O)CCCN(c2nc(Nc3ccc(S(=O)(=O)N[C@H]4CC[C@H](CN5CCN(c6ccc(C7CCC(=O)NC7=O)cc6F)CC5)CC4)cc3Cl)ncc2C(F)(F)F)C1 (stereo partly drawn)	Leucine-rich repeat serine/threonine-protein kinase 2 (LRRK2, Homo sapiens, UniProt Q5S007, G2019S)	binding, competition with immobilised ligand	1 µM	remaining binding	12%
Cc1nc(CSc2nc(-c3ccc(C(C)(C)C)cc3)n[nH]2)cs1	Fibroblast growth factor 14	thermal stability	25 µM	ΔTm	0.3 °C
CCN1/C(=C/C(C)=O)Sc2ccc(F)cc21	HTR1A	ligand displacement, radioligand	10 µM	inhibition	1.73%
Cc1cccc(NC(=O)Cn2cc(CO)c3ccccc32)c1	Fibroblast growth factor 14	binding, SPR	–	koff	0.013 s⁻¹
Cc1cc(O)c(-c2ccc([C@@H](C)CN(C)C)cc2)c2c1[nH]c(=O)c1sccc12	Serine/threonine-protein kinase TAO2 (TAOK2, Homo sapiens, UniProt Q9UL54)	enzyme activity, inhibitor	0.1 µM	inhibition	-4.37%
